Tests used:
[1] = biological target: T1, GlnA4Sc (Streptomyces coelicolor, UniProt O88070); test: GlnA4Sc enzyme activity assay; assay type: biochemical
T1 sequence (O88070 1-462): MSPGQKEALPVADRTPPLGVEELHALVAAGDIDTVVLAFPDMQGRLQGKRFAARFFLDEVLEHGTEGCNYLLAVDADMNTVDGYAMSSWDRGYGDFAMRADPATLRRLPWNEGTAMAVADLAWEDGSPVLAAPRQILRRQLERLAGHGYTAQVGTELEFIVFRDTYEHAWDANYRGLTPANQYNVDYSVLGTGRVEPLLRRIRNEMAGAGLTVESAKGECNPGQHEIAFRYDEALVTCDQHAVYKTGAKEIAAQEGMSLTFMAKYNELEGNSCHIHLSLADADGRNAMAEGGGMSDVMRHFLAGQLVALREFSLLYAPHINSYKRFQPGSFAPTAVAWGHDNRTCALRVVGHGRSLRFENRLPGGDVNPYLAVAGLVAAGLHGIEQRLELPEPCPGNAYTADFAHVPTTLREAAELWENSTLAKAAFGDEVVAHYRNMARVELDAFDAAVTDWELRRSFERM

[2] = system: S. coelicolor M145; test: S. coelicolor growth assay; assay type: cell-based, Streptomyces coelicolor
Outline: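 S. coelicolor M145 grown in defined Evans medium with 25 mM ammonium chloride, L-glutamine or ethanolamine hydrochloride as sole nitrogen source. Test compound added at final 100, 50, 25, 12.5, 6.25, 3.125, 1.562, 0.781 or 0 μM. Cultures shaken at 180 rpm for 7 days at 30 °C. Phase-contrast images taken at x400; hyphae thickness used to quantify growth.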

[3] = biological target: GlnA1Mt (Mycobacterium tuberculosis, UniProt P9WN39); assay type: biochemical; conditions: at 5 mM (SI Figure 2)
Chain of GlnA1Mt (P9WN39 whole entry): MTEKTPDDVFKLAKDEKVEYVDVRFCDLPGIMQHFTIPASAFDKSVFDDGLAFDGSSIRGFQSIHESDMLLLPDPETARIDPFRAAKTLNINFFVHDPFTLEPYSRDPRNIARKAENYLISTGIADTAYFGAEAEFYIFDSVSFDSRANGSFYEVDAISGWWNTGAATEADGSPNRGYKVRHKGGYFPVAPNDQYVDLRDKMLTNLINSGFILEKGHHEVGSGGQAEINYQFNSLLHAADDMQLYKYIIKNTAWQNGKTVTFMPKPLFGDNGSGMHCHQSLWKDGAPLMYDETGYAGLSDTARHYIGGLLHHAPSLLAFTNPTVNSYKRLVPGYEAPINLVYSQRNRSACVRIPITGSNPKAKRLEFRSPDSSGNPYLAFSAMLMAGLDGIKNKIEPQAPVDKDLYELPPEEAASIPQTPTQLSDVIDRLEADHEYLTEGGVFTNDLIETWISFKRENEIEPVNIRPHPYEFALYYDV

Compound: N=S(=O)(CCO)CC[C@H](N)C(=O)O (stereo partly drawn) [7 a, (2S)‐2‐Amino‐4‐(2‐hydroxyethylsulfonimidoyl)butanoic acid]
- IC50 [1]: 2170 µM

Compound: N=S(=O)(CCCO)CC[C@H](N)C(=O)O (stereo partly drawn) [7 b, (2S)‐2‐Amino‐4‐(3‐hydroxypropylsulfonimidoyl)butanoic acid]
- Hyphae thickness with additional glutamine (rescue) ([2]; 100 μM inhibitor, additional glutamine as alternative nitrogen source): 1.11 μm
- Non-specific toxic effects (in words) ([2]; 100 μM, glutamine rescue control experiment): excludes any non‐specific toxic effects
- Size of mycelial agglomerates (in words) ([2]; lowest tested concentration 0.78 μM, ethanolamine as nitrogen source): reduced the size of the mycelial agglomerates
- Activity against GlnA1Mt (in words) [3]: neither 7 b nor 8 showed activity
- IC50 [1]: 12.3 µM

Compound: N=S(=O)(CCCCO)CC[C@H](N)C(=O)O (stereo partly drawn) [7 c, (2S)‐2‐Amino‐4‐(4‐hydroxybutylsulfonimidoyl)butanoic acid]
- IC50 [1]: 79.3 µM

Compound: CS(=O)(CC[C@H](N)C(=O)O)=NCCO (stereo partly drawn) [compound 8, (2S)‐2‐Amino‐4‐(N‐(2‐hydroxyethyl)‐methylsulfonimidoyl)butanoic acid]
- Activity against GlnA1Mt (in words) [3]: neither 7 b nor 8 showed activity
- IC50 [1]: 659 µM
- Inhibition of GlnA4Sc activity (in words) ([1]; Figure 1a/1b): inhibited
